Test results from PubChem BioAssay.
Calls of active or inactive are those of the source.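 Rule for the calls: active = calcium signal ratio cut to more than 3 SD under the fully stimulated control mean yet still positive, in both repeats and the primary screen; inactive = the rest.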

Molecular target: Short transient receptor potential channel 4 (Mus musculus) (UniProt Q9QUQ5)
Assay: blockers of DAMGO-evoked TRPC4 calcium flux – cell-based, second round, Fluo4, HEK293 TRPC4beta/mu-opioid, 1 µM, confirmation (AID 2637)
Conditions: at 1 µM
Method in brief: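 Doses: 1 µM single point / Material: HEK293 cells with TRPC4beta plus mu-opioid receptor / Control set: DAMGO ECmax control wells and wells without test compound / Schedule: dye loading 45 min room temperature, compound pre-incubation 110 s / Measured by: kinetic Fluo4 Ca2+ fluorescence reading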

Short transient receptor potential channel 4 (Mus musculus), sequence (Q9QUQ5 whole entry, looked up): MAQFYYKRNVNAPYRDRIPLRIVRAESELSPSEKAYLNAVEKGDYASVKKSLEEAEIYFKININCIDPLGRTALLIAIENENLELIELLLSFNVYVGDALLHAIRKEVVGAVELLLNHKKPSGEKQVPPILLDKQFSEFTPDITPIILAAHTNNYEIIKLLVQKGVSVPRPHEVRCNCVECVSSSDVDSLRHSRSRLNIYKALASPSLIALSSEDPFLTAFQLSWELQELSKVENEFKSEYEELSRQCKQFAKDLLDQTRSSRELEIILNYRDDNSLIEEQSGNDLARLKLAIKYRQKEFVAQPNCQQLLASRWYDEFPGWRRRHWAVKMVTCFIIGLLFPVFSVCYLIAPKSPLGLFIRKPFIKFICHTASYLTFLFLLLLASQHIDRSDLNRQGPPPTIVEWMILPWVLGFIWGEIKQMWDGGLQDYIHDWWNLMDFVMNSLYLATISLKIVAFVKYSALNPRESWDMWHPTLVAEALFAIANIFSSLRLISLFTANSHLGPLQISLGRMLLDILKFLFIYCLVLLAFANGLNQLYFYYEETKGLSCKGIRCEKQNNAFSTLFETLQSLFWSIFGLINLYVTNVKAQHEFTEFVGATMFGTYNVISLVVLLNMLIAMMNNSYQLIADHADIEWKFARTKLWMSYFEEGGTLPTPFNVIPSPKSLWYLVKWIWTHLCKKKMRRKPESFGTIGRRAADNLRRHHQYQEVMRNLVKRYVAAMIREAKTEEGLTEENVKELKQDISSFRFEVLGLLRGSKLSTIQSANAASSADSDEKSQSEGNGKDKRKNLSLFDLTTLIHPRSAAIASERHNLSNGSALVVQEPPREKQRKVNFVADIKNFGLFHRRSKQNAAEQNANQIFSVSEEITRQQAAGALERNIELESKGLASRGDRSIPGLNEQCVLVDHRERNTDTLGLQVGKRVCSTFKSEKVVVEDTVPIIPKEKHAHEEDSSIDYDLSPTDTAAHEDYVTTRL

outcome, inactive:
CCCCN(CC)CCNC(=O)Cn1cc2c(n1)-c1c(oc(C(=O)N3CCCC3)c1C)CC2
Cc1ccc(NC(=S)NC2CC3CCC(C2)N3Cc2ccco2)c(C)c1 (centres undefined)
COc1ccc(N2CCN(Cc3nc4ccccc4n3C)CC2)cc1
CCC(=O)NC(C)C(c1cccs1)N1CCN(c2ccccc2)CC1 (centres undefined)
CC(=O)n1cc([C@H]2C=C(C(=O)NCc3ccccc3)O[C@@H](OCc3ccc(CO)cc3)C2)c2ccccc21
CCN1CCCC1CNC(=O)c1cc2c(OC)cccc2[nH]1 (centres undefined)
COc1ccc(F)cc1CN1CCN(C(=O)CCC(=O)Nc2nnc(C(C)C)s2)CC1
CN(CCOc1ccc(Br)cc1)CC(O)c1ccccc1 (centres undefined)
CCN1CCN(c2c(Cl)cccc2NC(=O)c2ccc([N+](=O)[O-])cc2)CC1
CCn1c(=O)c(C(=O)NNC(=O)c2ccccc2F)c(O)c2ccccc21
CN1C(CC(=O)Nc2ccc(Br)cc2)c2ccccc2CC1(C)C (centres undefined)
COc1ccc(C(CNCC(O)COc2c(C)ccc(C)c2C)N(C)C)cc1 (centres undefined)
COc1ccc(C(CNC(=O)C(Cc2ccccc2)NC(N)=O)N(C)C)cc1 (centres undefined)
CCCN(CCC)CCNC(=O)CCC(=O)Nc1ccc2nc(N3CCOCC3)cc(C)c2c1
Fc1ccc(NC(=S)NCCc2ccccn2)cc1
Cc1noc(C)c1CCC(=O)NC1CCCN(Cc2ccc(CC(C)C)cc2)C1 (centres undefined)
COc1ccc(C(CCNCc2ccc(N(C)C)cc2)c2ccccc2)cc1 (centres undefined)
COc1ccc(-c2nn(-c3ccccc3C)cc2CNCc2cccnc2)cc1F
CN(C)C(CNC(=O)c1cccc(S(=O)(=O)N(C)C)c1)c1ccccc1 (centres undefined)
Nc1c(C(=O)c2ccccc2)sc2nsc(SCCN3CCCC3)c12
CC1CC(C)CN(CCCNC(=O)c2ccc3c(c2)N(Cc2ccccc2)C(=O)c2ccccc2S3=O)C1 (centres undefined)
CN(C)c1ccc(C(CNC(=O)Cc2cccc3ccccc23)N(C)C)cc1 (centres undefined)
Cc1csc2c(N3CCN(C(=S)Nc4ccc(C(F)(F)F)cc4)CC3)ncnc12
O=S(=O)(NCCc1csc(-c2ccccc2)n1)c1cccnc1
COc1ccc(-c2nc(CSCC(=O)NC3CCN(Cc4ccccc4)CC3)c(C)o2)cc1OC
NC(N)=NN=C1CCCCCCCCCCC1
CCn1c(CN2CCN(Cc3ccc(C)cc3)C(CCO)C2)nc2ccccc21 (centres undefined)
COc1ccc(C(CNc2nc(-c3cccnc3)nc3ccccc23)N(C)C)cc1 (centres undefined)
Cc1ccc(Cn2c(SCCN3CCCCC3)nc3c2c(=O)n(C)c(=O)n3C)cc1
COc1ccc(C(CNC(=O)CCOc2ccccc2)N(C)C)cc1 (centres undefined)
CCOC(=O)C1(CCOc2ccccc2)CCN(Cc2cc(OC)ccc2OC)CC1
Cc1cccc(NC(=S)NCC(c2ccccc2)N(C)C)c1 (centres undefined)
CC(C)n1cnc2c(N(C)c3ccccc3)nc(N(CCN(C)C)Cc3ccccc3)nc21
CC(CN1CCCC(C(N)=O)C1)c1ccccc1 (centres undefined)
O=c1c(Cc2ccc(F)cc2)c(O)ccn1CCc1cnc[nH]1
Cc1c(Cl)cccc1NC(=S)NCC(c1cccnc1)N(C)C (centres undefined)
COc1ccc(C(CNC(=O)c2ccc3c(c2)OCCO3)N(C)C)cc1 (centres undefined)
O=C(NC1CCCN(Cc2ccc(Cl)cc2)C1)C1CCC1 (centres undefined)
CN(C)c1ccc(-c2sc(Nc3ccccc3)n[n+]2-c2ccc(F)cc2)cc1
